Reference: ChEMBL document CHEMBL3407350, “Synthesis and anti-hepatitis B virus activity of C4 amide-substituted isosteviol derivatives” (Bioorg Med Chem, 2015)
Values after ≈ are worked out from the molar mass of the structure shown.

Tests used:
[1] = test system: Hepatitis B virus; assay: Antiviral activity against HBV infected in human HepG2(2.2.15) cells assessed as inhibition of surface antigen secretion by EIA; type: functional, organism-based
Procedure, shortened: (§1)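 HepG2 2.2.15 cells (HepG2 stably carrying a head-to-tail HBV DNA dimer; MEM, 10% FBS, 37 °C, 5% CO2) treated with compound for 3 days; conditioned medium assayed for secreted HBsAg and HBeAg by enzyme immunoassay; mean and SD, n = 3; IC50 taken as 50% inhibitory concentration.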

[2] = Cytotoxicity against human HepG2(2.2.15) cells; type: cell-based; settings: read-out: TC50 (the source's name)
Procedure, shortened: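 Cytotoxicity by MTS: HepG2 2.2.15 cells seeded at 4×10^4 cells/ml for 24 h, exposed to serial dilutions 2.5–160 µg/ml for 3 days; four replicates, viability expressed relative to untreated control; TC50 as 50% cytotoxic concentration.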

[3] = Selectivity index, ratio of TC50 for human HepG2(2.2.15) cells to IC50 for HBV infected in human HepG2(2.2.15) cells assessed as inhibition of surface antigen secretion
Procedure, shortened: (§2)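 Selectivity index computed as TC50 (MTS, HepG2 2.2.15, 3 days) divided by IC50 for HBsAg, HBeAg or virion DNA inhibition in the same cell line.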

[4] = Selectivity index, ratio of TC50 for human HepG2(2.2.15) cells to IC50 for HBV infected in human HepG2(2.2.15) cells assessed as inhibition of viral DNA replication; procedure, shortened: as §2
[5] = test system: Hepatitis B virus; assay: Antiviral activity against HBV infected in human HepG2(2.2.15) cells assessed as inhibition of e antigen secretion by EIA; type: functional, organism-based; procedure, shortened: as §1
[6] = test system: Hepatitis B virus; assay: Antiviral activity against HBV infected in human HepG2(2.2.15) cells assessed as inhibition of viral DNA replication; type: functional, organism-based
Procedure, shortened: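 Secreted virion DNA from HepG2 2.2.15 cells after 3 days of compound treatment; HBV DNA isolated from conditioned medium and quantified by SYBR Green real-time PCR (45 cycles, 95 °C 15 s / 58 °C 1 min); mean and SD, n = 3; IC50 as 50% inhibitory concentration.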

[7] = Selectivity index, ratio of TC50 for human HepG2(2.2.15) cells to IC50 for HBV infected in human HepG2(2.2.15) cells assessed as inhibition of e antigen secretion; procedure, shortened: as §2

Row | IC50 [1] [µg/mL] | IC50 [5] [µg/mL] | IC50 [6] [µg/mL] | SMILES | CC50 [2] [µg/mL] | Selectivity Index [3] | Selectivity Index [4] | Selectivity Index [7]
1 | 32.5 (≈ 93.9 µM) |  |  | CCC(=O)N[C@]1(C)CCC[C@@]2(C)[C@@H]3CC[C@@]4(C)C[C@]3(CC[C@@H]21)CC4=O | 87.5 (≈ 253 µM) | 2.7 |  | 
2 | 10.5 (≈ 22.3 µM) |  |  | C[C@@]12CC[C@@H]3[C@@](CC[C@H]4[C@@]3(C)CCC[C@@]4(C)NC(=O)c3ccc(Br)cc3)(CC1=O)C2 | 14.9 (≈ 31.5 µM) | 1.41 |  | 
3 | 18.8 (≈ 44.3 µM) |  |  | COc1ccc(C(=O)N[C@]2(C)CCC[C@@]3(C)[C@@H]4CC[C@@]5(C)C[C@]4(CC[C@@H]32)CC5=O)cc1 | 22.4 (≈ 53 µM) | 1.2 |  | 
4 | 4.17 (≈ 10.1 µM) | 12.8 (≈ 31.1 µM) | 7.44 (≈ 18.1 µM) | C[C@@]12CC[C@@H]3[C@@](CC[C@H]4[C@@]3(C)CCC[C@@]4(C)NC(=O)c3ccc(F)cc3)(CC1=O)C2 | 19.7 (≈ 48 µM) | 4.73 | 2.65 | 1.54
5 | 8.45 (≈ 20.2 µM) |  |  | C[C@@]12CC[C@@H]3[C@@](CC[C@H]4[C@@]3(C)CCC[C@@]4(C)NC(=O)c3ccc(C#N)cc3)(CC1=O)C2 | 10.8 (≈ 25.8 µM) | 1.28 |  | 
6 |  |  |  | Cc1ccc(C(=O)N[C@]2(C)CCC[C@@]3(C)[C@@H]4CC[C@@]5(C)C[C@]4(CC[C@@H]32)CC5=O)cc1 | 18.9 (≈ 46.5 µM) |  |  | 
